Test results published in ChEMBL document CHEMBL1139629 (Bioorg Med Chem Lett, 2005).

Legend:
[1] = test system: Cell line; assay: Inhibition concentration against ADP-induced platelet aggregation using human platelet rich plasma; type: functional, cell-based
Method in brief: (§1)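 Functional IP agonism was measured as inhibition of ADP-induced aggregation in platelet-rich plasma from human, rat, dog or monkey. IC50 was taken from the inhibition of aggregation.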

[2] = target: T1, Prostaglandin E2 receptor EP1 subtype (Homo sapiens, UniProt P34995); assay: Displacement of [3H]PGE-2 from human Prostanoid EP1 receptor
T1 sequence (P34995 whole entry): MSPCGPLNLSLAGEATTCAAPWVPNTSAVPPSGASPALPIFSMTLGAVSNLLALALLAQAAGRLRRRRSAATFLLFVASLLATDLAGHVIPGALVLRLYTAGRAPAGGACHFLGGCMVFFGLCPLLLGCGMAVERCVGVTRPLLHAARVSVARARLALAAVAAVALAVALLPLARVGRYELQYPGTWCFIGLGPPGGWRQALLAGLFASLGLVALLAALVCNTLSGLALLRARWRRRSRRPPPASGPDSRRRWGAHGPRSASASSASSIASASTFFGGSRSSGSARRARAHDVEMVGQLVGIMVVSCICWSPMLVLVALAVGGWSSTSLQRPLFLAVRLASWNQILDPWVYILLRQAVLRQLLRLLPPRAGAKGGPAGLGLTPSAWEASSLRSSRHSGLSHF

[3] = target: T2, Thromboxane A2 receptor (Homo sapiens, UniProt P21731); assay: Displacement of [3H]SQ-29,548 from human Prostanoid TP receptor
T2 sequence (P21731 whole entry): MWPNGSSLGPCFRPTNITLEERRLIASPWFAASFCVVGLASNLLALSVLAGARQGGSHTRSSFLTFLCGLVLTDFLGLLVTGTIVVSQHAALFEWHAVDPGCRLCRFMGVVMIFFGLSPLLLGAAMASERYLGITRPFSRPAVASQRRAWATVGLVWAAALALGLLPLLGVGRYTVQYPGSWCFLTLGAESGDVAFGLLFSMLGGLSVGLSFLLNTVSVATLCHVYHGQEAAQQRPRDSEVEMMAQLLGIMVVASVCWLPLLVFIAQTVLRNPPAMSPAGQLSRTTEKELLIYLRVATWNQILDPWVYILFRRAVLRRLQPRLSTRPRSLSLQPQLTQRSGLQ

[4] = target: Prostaglandin F2-alpha receptor (Homo sapiens, UniProt P43088); assay: Displacement of [3H]PGF-2 from human Prostanoid FP receptor
Chain of Prostaglandin F2-alpha receptor (P43088 whole entry): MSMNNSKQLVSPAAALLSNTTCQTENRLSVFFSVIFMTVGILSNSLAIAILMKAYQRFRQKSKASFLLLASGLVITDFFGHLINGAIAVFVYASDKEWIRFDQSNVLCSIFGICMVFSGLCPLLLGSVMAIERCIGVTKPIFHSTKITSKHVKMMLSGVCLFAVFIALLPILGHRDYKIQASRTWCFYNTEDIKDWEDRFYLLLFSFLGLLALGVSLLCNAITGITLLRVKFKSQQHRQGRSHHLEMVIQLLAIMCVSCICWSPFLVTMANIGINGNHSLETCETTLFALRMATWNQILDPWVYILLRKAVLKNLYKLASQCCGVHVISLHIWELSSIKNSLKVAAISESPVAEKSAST

[5] = target: T3, Prostaglandin E2 receptor EP3 subtype (Homo sapiens, UniProt P43115); assay: Displacement of [3H]PGE-2 from human Prostanoid EP3 receptor
T3 sequence (P43115 whole entry): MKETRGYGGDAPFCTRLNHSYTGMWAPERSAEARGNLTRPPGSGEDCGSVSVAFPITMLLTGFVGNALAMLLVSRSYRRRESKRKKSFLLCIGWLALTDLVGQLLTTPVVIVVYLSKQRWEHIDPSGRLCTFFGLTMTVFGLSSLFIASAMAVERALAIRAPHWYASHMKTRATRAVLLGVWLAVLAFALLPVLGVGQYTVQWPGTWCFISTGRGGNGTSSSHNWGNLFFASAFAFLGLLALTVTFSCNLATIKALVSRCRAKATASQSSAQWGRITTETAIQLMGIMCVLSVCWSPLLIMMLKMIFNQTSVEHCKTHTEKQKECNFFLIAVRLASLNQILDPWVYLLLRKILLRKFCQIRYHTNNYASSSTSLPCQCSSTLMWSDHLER

[6] = target: T4, Prostaglandin D2 receptor (Homo sapiens, UniProt Q13258); assay: Displacement of [3H]PGD-2 from human Prostanoid DP receptor
T4 sequence (Q13258 whole entry): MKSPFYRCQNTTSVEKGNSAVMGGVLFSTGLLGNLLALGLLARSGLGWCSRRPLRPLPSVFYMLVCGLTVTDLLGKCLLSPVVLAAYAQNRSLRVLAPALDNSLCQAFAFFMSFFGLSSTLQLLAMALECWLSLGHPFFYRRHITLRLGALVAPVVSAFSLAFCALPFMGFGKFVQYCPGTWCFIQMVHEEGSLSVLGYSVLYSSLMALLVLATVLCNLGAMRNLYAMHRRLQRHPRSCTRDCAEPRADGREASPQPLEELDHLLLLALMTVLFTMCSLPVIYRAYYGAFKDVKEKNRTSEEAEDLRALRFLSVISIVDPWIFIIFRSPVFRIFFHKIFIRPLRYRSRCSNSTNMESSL

[7] = target: Prostaglandin E2 receptor EP2 subtype (Homo sapiens, UniProt P43116); assay: Displacement of [3H]-PGE-2 from human Prostanoid EP2 receptor
Chain of Prostaglandin E2 receptor EP2 subtype (P43116 whole entry): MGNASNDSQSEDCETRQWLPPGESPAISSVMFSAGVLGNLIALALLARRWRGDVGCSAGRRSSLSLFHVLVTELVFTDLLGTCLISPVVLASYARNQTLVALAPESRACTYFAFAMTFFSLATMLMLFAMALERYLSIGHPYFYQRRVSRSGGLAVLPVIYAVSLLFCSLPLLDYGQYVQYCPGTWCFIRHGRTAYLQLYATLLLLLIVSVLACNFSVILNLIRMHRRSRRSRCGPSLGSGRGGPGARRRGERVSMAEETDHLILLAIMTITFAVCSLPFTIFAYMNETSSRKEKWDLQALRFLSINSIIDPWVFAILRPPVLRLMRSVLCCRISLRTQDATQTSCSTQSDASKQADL

[8] = species: Rattus norvegicus; assay: Inhibition concentration against ADP-induced platelet aggregation using rat platelet rich plasma; type: functional
Method in brief: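 Aggregation was induced with ADP in rat platelet-rich plasma, and IC50 was taken from inhibition of aggregation. Values are the mean of two or three experiments.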

[9] = target: Prostaglandin E2 receptor EP4 subtype (Homo sapiens, UniProt P35408); assay: Displacement of [3H]PGE-2 from human Prostanoid EP4 receptor
Chain of Prostaglandin E2 receptor EP4 subtype (P35408 whole entry): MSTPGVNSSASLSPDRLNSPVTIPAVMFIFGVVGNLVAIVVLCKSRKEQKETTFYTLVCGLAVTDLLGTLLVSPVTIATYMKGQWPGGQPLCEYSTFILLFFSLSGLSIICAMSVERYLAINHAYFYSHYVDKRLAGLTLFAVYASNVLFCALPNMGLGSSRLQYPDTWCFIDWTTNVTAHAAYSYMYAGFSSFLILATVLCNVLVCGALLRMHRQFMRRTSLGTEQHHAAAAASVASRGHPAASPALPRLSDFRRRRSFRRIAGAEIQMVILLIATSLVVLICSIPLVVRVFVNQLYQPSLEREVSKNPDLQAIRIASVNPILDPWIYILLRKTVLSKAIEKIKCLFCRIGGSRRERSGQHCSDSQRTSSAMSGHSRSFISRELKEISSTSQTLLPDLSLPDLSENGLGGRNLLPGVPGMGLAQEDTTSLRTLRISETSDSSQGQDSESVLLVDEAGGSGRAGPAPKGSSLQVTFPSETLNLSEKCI

[10] = target: Prostacyclin receptor (Homo sapiens, UniProt P43119); assay: Displacement of [3H]iloprost from human Prostanoid IP receptor
Chain of Prostacyclin receptor (P43119 whole entry): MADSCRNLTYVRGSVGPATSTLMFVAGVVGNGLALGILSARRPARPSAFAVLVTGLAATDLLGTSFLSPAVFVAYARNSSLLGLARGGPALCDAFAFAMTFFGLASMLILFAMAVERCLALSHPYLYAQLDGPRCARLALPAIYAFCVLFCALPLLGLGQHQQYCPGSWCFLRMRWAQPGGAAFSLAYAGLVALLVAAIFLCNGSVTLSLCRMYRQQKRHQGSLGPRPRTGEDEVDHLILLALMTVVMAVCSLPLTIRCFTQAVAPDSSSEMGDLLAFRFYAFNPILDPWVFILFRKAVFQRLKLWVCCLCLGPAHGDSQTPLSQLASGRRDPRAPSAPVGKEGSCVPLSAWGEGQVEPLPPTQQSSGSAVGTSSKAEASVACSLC
Method in brief: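 Competitive radioligand binding using cloned human IP receptor, measuring displacement of [3H]-iloprost.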

[11] = Area under curve in rat after oral administration at 10 mg/kg dose; type: ADME, organism-based; parameters: dose 10 mg/kg, route oral; settings: in vivo
[12] = Bioavailability in rat after […] administration at 10 mg/kg dose; type: ADME, organism-based; settings: in vivo, read-out: Ba
[13] = test system: Monkey; assay: Inhibition concentration against ADP-induced platelet aggregation using monkey platelet rich plasma; type: functional; settings: Cercopithecidae; method in brief: as §1
[14] = Total clearance in dog after intravenous administration at 0.32 mg/kg dose; type: ADME, organism-based, Canis lupus familiaris; parameters: dose 0.32 mg/kg, route intravenous; settings: in vivo, read-out: CLtot
[15] = species: Canis familiaris; assay: Inhibition concentration against ADP-induced platelet aggregation using dog platelet rich plasma; type: functional; settings: Canis lupus familiaris; method in brief: as §1
[16] = Half life in rat after intravenous administration at 10 mg/kg dose; type: ADME, organism-based; parameters: dose 10 mg/kg, route intravenous; settings: in vivo
[17] = test system: dog (Canis familiaris); assay: Area under curve in dog after oral administdogion at 0.32 mg/kg dose; settings: in vivo
[18] = Total clearance in rat after intravenous administration at 10 mg/kg dose; type: ADME, organism-based; parameters: dose 10 mg/kg, route intravenous; settings: in vivo, read-out: CLtot
[19] = Maximum concentration in rat after oral administration at 10 mg/kg dose; type: ADME, organism-based; parameters: dose 10 mg/kg, route oral; settings: in vivo

| IC50 [1] [nM] | Ki [2] [nM] | Ki [5] [nM] | Ki [7] [nM] | IC50 [8] [nM] | Ki [9] [nM] | Ki [10] [nM] | Structure (SMILES) | further results |
| --- | --- | --- | --- | --- | --- | --- | --- | --- |
| 5.8 | > 1000 | > 10000 | > 1000 | 7400 | > 10000 | 110 | O=C(O)COc1cccc2c1CC[C@](O)(COC(=O)N(c1ccccc1)c1ccccc1)C2O (single isomer, unassigned) | – |
| 170 | – | – | – | > 10000 | – | – | O=C(O)COc1cccc2c1CC[C@H](COC(=O)N(c1ccccc1)c1ccccc1)C2O (single isomer, unassigned) | – |
| 53 | > 1000 | 1900 | > 1000 | > 10000 | > 10000 | 140 | O=C(O)COc1cccc2c1CCC(COC(=O)N(c1ccccc1)c1ccccc1)C2 (stereo not given) | – |
| 3200 | – | – | – | > 10000 | – | – | O=C(O)COc1cccc2c1CC[C@H](COC(=O)N(c1ccccc1)c1ccccc1)[C@H]2O | – |
| 1300 | – | – | – | > 10000 | – | – | O=C(O)COc1cccc2c1CC[C@](O)(COC(=O)N(c1ccccc1)c1ccccc1)[C@H]2O | – |
| 270 | – | – | – | > 10000 | – | – | O=C(O)COc1cccc2c1CC[C@@](O)(COC(=O)N(c1ccccc1)c1ccccc1)C2 | – |

The remaining lines, values behind:

| Structure (SMILES) | IC50 [1] [nM] | Ki [2] [nM] | Ki [5] [nM] | Ki [7] [nM] | IC50 [8] [nM] | Ki [9] [nM] | Ki [10] [nM] | further results |
| --- | --- | --- | --- | --- | --- | --- | --- | --- |
| CC#CCC(C)[C@H](O)/C=C/[C@@H]1[C@H]2C/C(=C/CCCC(=O)O)C[C@H]2C[C@H]1O (stereo not given in full) [ILOPROST] | 2.5 | – | – | – | – | – | – | – |
| O=C(O)COc1cccc(C[C@@H]2CCCC=C2c2nc(-c3ccccc3)c(-c3ccccc3)o2)c1 | – | > 1000 | 6800 | > 1000 | – | – | – | Ki [3]: > 1000 nM; Ki [4]: > 1000 nM; Ki [6]: > 1000 nM |
| O=C(O)COc1cccc2c1CCC(COC(=O)N(c1ccccc1)c1ccccc1)=C2 | 91 | – | – | – | > 10000 | – | – | – |
| CCC/C(CC1CCc2c(cccc2OCC(=O)O)C1)=N\OC(c1ccccc1)c1ccccc1 (stereo not given) [AP-227] | 150 | – | – | – | 5600 | – | – | – |
| O=C(O)COc1cccc2c1CCC[C@H]2N1CCC[C@@H]1c1nc(-c2ccccc2)c(-c2ccccc2)o1 | – | > 1000 | > 10000 | > 1000 | – | > 10000 | 12 | Ki [3]: > 1000 nM; Ki [4]: > 1000 nM; Ki [6]: > 1000 nM |
| O=C(O)COc1cccc2c1CC[C@](O)(COC(=O)N(c1ccccc1)c1ccccc1)C2 | 18 | 9600 | 8200 | > 10000 | 1400 | > 10000 | 8.9 | AUC [11]: 1590 ng·h/mL; bioavailability [12]: 38%; IC50 [13]: 13 nM; clearance [14]: 2.31 mL/min/kg; Ki [3]: > 10000 nM; Ki [4]: > 10000 nM; IC50 [15]: 480 nM; half-life [16]: 1.81 h; Ki [6]: 2300 nM; AUC [17]: 2200 ng·h/mL; clearance [18]: 38 mL/min/kg; Cmax [19]: 342 ng/mL |
